Reference: publication PMC6506245 (Science Advances, 2019)
Like-named read-outs stand apart in the source and are kept apart here. Values belong to the compound of their own block, whether it stands above or below them. Bridge positions count the residues as written; N and C are the ends. Square brackets hold non-standard residues; d marks the D form. Peptide text beside a SMILES is read from it. * marks the point of attachment. Biotin = O=C1N[C@H]2[C@H](CS[C@H]2CCCCC(=O)*)N1; 2Nal = N[C@@H](Cc1ccc2ccccc2c1)C(=O)O; S5 = C=CCCC[C@](C)(N)C(=O)O

Columns and labels:
β-cat [1] = molecular target: T1, β-cat (Homo sapiens, UniProt P35222); test: ALPHA binding assay
T1 sequence (P35222 1-781): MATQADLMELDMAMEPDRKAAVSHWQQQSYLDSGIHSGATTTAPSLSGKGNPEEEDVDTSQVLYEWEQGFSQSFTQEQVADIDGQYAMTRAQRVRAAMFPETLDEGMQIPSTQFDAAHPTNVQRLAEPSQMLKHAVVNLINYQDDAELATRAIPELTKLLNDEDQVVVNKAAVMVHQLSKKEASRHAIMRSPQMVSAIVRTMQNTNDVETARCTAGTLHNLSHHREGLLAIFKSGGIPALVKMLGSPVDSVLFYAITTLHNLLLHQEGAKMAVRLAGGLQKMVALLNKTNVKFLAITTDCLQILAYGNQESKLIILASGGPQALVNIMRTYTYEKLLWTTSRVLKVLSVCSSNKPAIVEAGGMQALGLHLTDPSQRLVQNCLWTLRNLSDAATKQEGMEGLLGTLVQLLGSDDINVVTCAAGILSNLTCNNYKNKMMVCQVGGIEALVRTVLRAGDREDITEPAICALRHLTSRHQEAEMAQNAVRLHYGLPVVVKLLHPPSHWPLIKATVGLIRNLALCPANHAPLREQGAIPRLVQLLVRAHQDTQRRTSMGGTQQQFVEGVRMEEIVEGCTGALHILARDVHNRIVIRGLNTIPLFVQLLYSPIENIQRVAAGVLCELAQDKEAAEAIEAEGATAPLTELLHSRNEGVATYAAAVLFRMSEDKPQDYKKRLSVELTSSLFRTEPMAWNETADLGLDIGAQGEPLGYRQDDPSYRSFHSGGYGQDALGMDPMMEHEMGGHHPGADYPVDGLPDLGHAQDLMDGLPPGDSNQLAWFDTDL

β-cat [2] = molecular target: T1, β-cat; test: HTRF binding assay
Colo320DM cells = test: Colo320DM cell viability assay; format: cell-based, human; conditions: 72 h, read-out: IC50, growth of Colo320DM
[3] = molecular target: histidine-tagged β-catenin (β-cat) protein (UniProt P35222); test: AlphaScreen or HTRF
Plasma stability assay = format: in vitro ADME, BALB/c nude mice; conditions: BALB/c nude, mouse
PK profiling in mice = format: in vivo, BALB/c mice
[4] = Dose-escalating toxicity study; format: in vivo, BALB/c mice
In short: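 BALB/c mice received vehicle control or test compound at 10, 15 or 20 mg/kg by i.p. injection, once daily for 14 days. Serum chemistry and hematology were done after the 2-week treatment and compared with vehicle-treated animals.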

Compound: CCCC[C@H](NC(=O)[C@H](CCCNC(=N)N)NC(=O)[C@H](CCC(N)=O)NC(=O)[C@@H](NC(=O)[C@]1(C)CCCC=CCCC[C@](C)(NC(=O)[C@H](CC(C)C)NC(=O)[C@H](CO)NC(=O)[C@H](CCCNC(=N)N)NC(=O)[C@H](CCC(=O)O)NC(=O)[C@H](CCCNC(=N)N)NC(=O)[C@H](Cc2c[nH]cn2)NC(=O)[C@H](CCC(=O)O)NC(=O)[C@H](CC(C)C)NC(=O)[C@H](CCC(N)=O)NC(=O)[C@H](CCC(=O)O)NC(=O)[C@H](CCC(N)=O)NC(=O)[C@H](CO)NC(=O)[C@H](CC(C)C)NC(C)=O)C(=O)N[C@@H]([C@@H](C)O)C(=O)N[C@@H](CC(C)C)C(=O)N[C@@H](CCCNC(=N)N)C(=O)N1)[C@@H](C)CC)C(=O)N[C@@H](CC(C)C)C(=O)N[C@@H](Cc1ccccc1)C(N)=O [SAH-BCL9B]
- Kd (β-cat [1]): 142 nM
- Kd (β-cat [2]): 192 nM

Compound: CC[C@H](C)[C@H](NC(=O)[C@H](CC(=O)O)NC(=O)[C@H](CCCNC(=N)N)NC(=O)[C@H](CC(C)C)NC(=O)[C@@H](NC(=O)[C@H](CCC(N)=O)NC(=O)[C@H](CC(C)C)NC(=O)[C@H](CO)NC(=O)[C@H](CCCNC(=N)N)NC(=O)[C@H](CCC(=O)O)NC(=O)[C@H](CCCNC(=N)N)NC(=O)[C@H](Cc1c[nH]cn1)NC(=O)[C@H](CCC(=O)O)NC(=O)[C@H](CC(C)C)NC(=O)[C@H](CCC(N)=O)NC(=O)[C@H](CCC(=O)O)NC(=O)[C@H](CCC(N)=O)NC(=O)[C@H](CO)NC(=O)[C@H](CC(C)C)NC(=O)CCCC[C@@H]1SC[C@@H]2NC(=O)N[C@@H]21)[C@@H](C)O)C(=O)N[C@@H](CCC(N)=O)C(=O)N[C@@H](CCCNC(=N)N)C(=O)N[C@@H](CCSC)C(=O)N[C@@H](CC(C)C)C(=O)N[C@@H](Cc1ccccc1)C(=O)O [BCL9-HD2A] (Biotin-LSQEQLEHRERSLQTLRDIQRMLF-OH)
- Kd (β-cat [1]): 14.3 nM
- Kd (β-cat [2]): 38.3 nM

Compound: hsBCL9CT-24 (hydrocarbon-stapled BCL9-HD2 peptide)
- Kd [3]: 4.21 nM

Compound: CCN(CC)CCOC(=O)c1ccc(N)cc1 [Procaine, reference compound]
- remaining at 1 h, 2 µM (Plasma stability assay): 0.02%

Compound: CC[C@H](C)[C@@H]1NC(=O)[C@@](C)(NC(=O)[C@H](CCCNC(=N)N)NC(=O)[C@H](CC(C)C)NC(=O)[C@@H](NC(=O)[C@H](CCC(N)=O)NC(=O)[C@H](CC(C)C)NC(C)=O)[C@@H](C)O)CCCC=CCCC[C@@](C)(C(=O)N[C@@H](CC(C)C)C(=O)N[C@@H](Cc2ccc3ccccc3c2)C(N)=O)NC(=O)[C@H](CCCNC(=N)N)NC(=O)[C@H](CCC(N)=O)NC1=O [hsBCL9CT-24] (Ac-LQTLR[S5]IQR[S5]L[2Nal]-NH2; staple 6-10)
- half-life at 2 µM (Plasma stability assay): 5.13 h
- Kd (β-cat [1]): 4.73 nM
- IC50 (Colo320DM cells; CellTiter-Glo): 1450 nM
- bioavailability (PK profiling in mice; BALB/c, mouse, plasma, sc, 10 mg/kg): 56%
- Terminal t1/2 (PK profiling in mice; i.m. 5 mg/kg, BALB/c mice n = 2, table S2A): 10.6 h
- survival in toxicity study ([4]; 10, 15, or 20 mg/kg i.p., QD over 14 days): All animals survived the duration of study
- serum chemistry and hematology versus vehicle control ([4]; after a 2-week treatment period, 20 mg/kg QD (fig. S4I)): no difference
- toxicity in brain, lung, kidney, liver, heart, and spleen tissues by histology ([4]; i.p. QD over 14 days (fig. S4C: 10 mg/kg)): minimal toxicity

More lines, now with the values ahead:

- IC50 (Colo320DM cells; Homo sapiens, COLO 320DM): 18500 nM
Compound: Cc1cc(-c2ncc(CC(=O)Nc3ccc(-c4cnccn4)cn3)cc2C)ccn1 [LGK-974]

- IC50 (Colo320DM cells; CellTiter-Glo): 15000 nM
Compound: O=C1[C@H](Cc2ccc(O)cc2)N2C(=O)CCN(C(=O)NCc3ccccc3)[C@H]2CN1Cc1cccc2ccccc12 [ICG-001]
